Results: PMC12034291 (International Journal of Nanomedicine, 2025)
≈ marks a conversion by molar mass, not a printed value. Entries after “also recorded” stand apart in the source; their conditions may differ.

Legend:
U87 cells = assay: CCK-8 cytotoxicity assay, U87 cells; format: cell-based, human
Method in brief: (§1)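 CCK-8 viability assay in cells grown in high-glucose DMEM with 10% FBS at 37°C, 5% CO2. Peptide alone was tested at 0, 15, 30, 60 and 120 μg/mL in medium with 10% serum. Blank wells received medium only. Because the test material carries a fluorescent label, parallel wells without CCK-8 gave a D(450) background, which was subtracted. Viability (%) = (experimental − blank)/(control − blank) × 100. Three independent repeats, mean ± SD, t-test/one-way ANOVA.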

FLT4 = details: cited from earlier work
FLT4 protein = assay: Surface plasmon resonance; format: binding; details: TMVP1 10 mg/mL; FLT4 protein 0.6 mg/mL on CM5 chip
Method in brief: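 SPR on a […]. Recombinant FLT4 protein (0.6 mg/mL) was coupled directly to a CM5 chip as the solid phase. The peptide (10 mg/mL) was run as analyte in the mobile phase. The maximum binding response within 150 s was recorded in RU, where 1 RU = 1 pg/mm² surface change.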

[1] = test system: FLT4 protein (U87 and U373 cells); assay: Fluorescent peptide in vitro binding / colocalization with FLT4; format: cell-based, human; details: FAM-labeled TMVP1; confocal, green and red light brightness 110
[2] = UV-visible spectrophotometry of TMVP1 coupling rate; format: physicochemical; details: FAM-labeled TMVP1
Method in brief: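 Coupling efficiency of the FAM-labelled peptide to liposomes was measured by UV-visible absorbance at 456 nm, before and after coupling. Coupling rate = (absorbance decrease)/(absorbance before coupling) × 100%. Liposome-bound peptide concentration was estimated from this rate.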

[3] = cited from earlier work
[4] = after combining with nanoprobes; cited from earlier work
HEB cells = assay: CCK-8 cytotoxicity assay, HEB cells; format: cell-based, human; details: TMVP1 0, 15, 30, 60, 120 μg/mL, P>0.05
Method in brief: as §1

Molecule: Cn1nnc2c(C(N)=O)ncn2c1=O [TMZ, Temozolomide, reference compound]
- IC50 (U87 cells; Homo sapiens, U-87 MG, read-out: IC50 (cytotoxicity)): 48.4 µg/mL (≈ 249 µM)

Molecule: LARGR [TMVP1]
- binding speed to FLT4 versus traditional monoclonal antibodies (FLT4): faster binding speed
- binding affinity to FLT4 (in words) (FLT4 protein): strong binding affinity
- fluorescence intensity, U87 versus U373 cell line [1]: the fluorescence intensity in the U87 cell line was higher than in the U373 cell line
- absorbance after coupling TMVP1 ([2]; 456 nm): 0.069
- absorbance before coupling TMVP1 ([2]; 456 nm): 0.296
- TMVP1 coupling rate ([2]; absorbance at 456 nm, (absorbance decrease before and after coupling)/(absorbance before coupling) × 100%): 76.68%
- TMVP1 concentration (from coupling rate) ([2]; estimated from coupling rate): around 0.153 mg/mL
- immunogenicity versus traditional monoclonal antibodies [3]: lower immunogenicity than traditional monoclonal antibodies
- biocompatibility and in vivo stability [4]: good biocompatibility and in vivo stability
- cytotoxicity of peptide alone towards U87 cells (U87 cells; CCK-8, U87 cells, TMVP1 0, 15, 30, 60, 120 μg/mL, P>0.05): did not show significant cytotoxicity towards U87 cells; also recorded: no significant biological toxicity
- biological toxicity of peptide alone to HEB cells (HEB cells): no significant biological toxicity
